This note sets out measurements from ChEMBL document CHEMBL4118265, “A cascade synthesis, in vitro cholinesterases inhibitory activity and docking studies of novel Tacrine-pyranopyrazole derivatives” (Bioorg Med Chem Lett, 2018).

One experiment has as its target Acetylcholinesterase (Electrophorus electricus, UniProt O42275). The experiment can be described thus: Inhibition of electric eel AChE using acetylthiocholine iodide as substrate preincubated for 15 mins followed by substrate addition measured every 5 mins for 15 mins by spectrophotometric method.
For experiment [1], the target named is Cholinesterase (Equus caballus) (UniProt P81908). Description: Inhibition of horse serum BChE at 0.391 ug using butyrylthiocholine chloride as substrate preincubated for 15 mins followed by substrate addition measured every 5 mins for 15 mins by spectrophotometric method relative to control. Put shortly:
(§1)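 Ellman colorimetric assay. Compound in methanol (10 µl) was mixed with 150 µl 100 mM sodium phosphate pH 8.0 and BChE (6.85 x10-3 U) and held 15 min at 25 °C. DTNB (0.5 mM) was added, then butyrylthiocholine chloride (0.2 mM) to start the reaction. A412 read every 5 min for 15 min, in triplicate. Percent inhibition = (E−S)/E×100 against a methanol blank.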

Experiment [2] shares this target. The experiment can be described thus: Inhibition of horse serum BChE at 6.25 ug using butyrylthiocholine chloride as substrate preincubated for 15 mins followed by substrate addition measured every 5 mins for 15 mins by spectrophotometric method relative to control. In a few lines: as §1
For experiment [3] the target is unchanged. The experiment can be described thus: Inhibition of horse serum BChE at 0.781 ug using butyrylthiocholine chloride as substrate preincubated for 15 mins followed by substrate addition measured every 5 mins for 15 mins by spectrophotometric method relative to control. Put shortly:
as §1

For experiment [4] the target is unchanged. Description: Inhibition of horse serum BChE at 12.5 ug using butyrylthiocholine chloride as substrate preincubated for 15 mins followed by substrate addition measured every 5 mins for 15 mins by spectrophotometric method relative to control. Put shortly:
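Ellman colorimetric assay. DTNB (0.5 mM) was added, then butyrylthiocholine chloride (0.2 mM) to start the reaction. A412 read every 5 min for 15 min, in triplicate. Percent inhibition = (E−S)/E×100 against a methanol blank.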

Experiment [5] is described as follows: Selectivity ratio of IC50 for horse serum BChE to IC50 for electric eel AChE.
Experiment [6] has as its target Cholinesterase (Equus caballus) (UniProt P81908). The experiment can be described thus: Inhibition of horse serum BChE at 1.563 ug using butyrylthiocholine chloride as substrate preincubated for 15 mins followed by substrate addition measured every 5 mins for 15 mins by spectrophotometric method relative to control. Put shortly:
as §1

Another experiment addresses Cholinesterase (Equus caballus, UniProt P81908). Description: Inhibition of horse serum BChE using butyrylthiocholine chloride as substrate preincubated for 15 mins followed by substrate addition measured every 5 mins for 15 mins by spectrophotometric method. In a few lines: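 BChE (6.85 x10-3 U) in 100 mM sodium phosphate pH 8.0 was preincubated 15 min at 25 °C with compound at several concentrations in methanol. DTNB (0.5 mM) and butyrylthiocholine chloride (0.2 mM) were then added. A412 read every 5 min for 15 min. IC50 derived from percent inhibition versus a methanol blank; mean ± SD of triplicates.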

Experiment [7] addresses Cholinesterase (Equus caballus) (UniProt P81908). Description: Inhibition of horse serum BChE at 3.125 ug using butyrylthiocholine chloride as substrate preincubated for 15 mins followed by substrate addition measured every 5 mins for 15 mins by spectrophotometric method relative to control. In a few lines:
as §1

Experiment [8] has the same target. The experiment can be described thus: Inhibition of horse serum BChE at 25 ug using butyrylthiocholine chloride as substrate preincubated for 15 mins followed by substrate addition measured every 5 mins for 15 mins by spectrophotometric method relative to control. Put shortly: as §1
Experiment [9] addresses Acetylcholinesterase (Electrophorus electricus) (UniProt O42275). Description: Inhibition of electric eel AChE at 0.012 ug using acetylthiocholine iodide as substrate preincubated for 15 mins followed by substrate addition measured every 5 mins for 15 mins by spectrophotometric method relative to control. Put shortly:
(§2)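 Ellman colorimetric assay. Compound in methanol (10 µl) was mixed with 150 µl 100 mM sodium phosphate pH 8.0 and AChE (5.32 x10-3 U) and held 15 min at 25 °C. DTNB (0.5 mM) was added, then acetylthiocholine iodide (0.71 mM) to start the reaction. Thiolate formation read at 412 nm every 5 min for 15 min, in triplicate. Percent inhibition = (E−S)/E×100 against a methanol blank.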

For experiment [10] the target is unchanged. Description: Inhibition of electric eel AChE at 0.006 ug using acetylthiocholine iodide as substrate preincubated for 15 mins followed by substrate addition measured every 5 mins for 15 mins by spectrophotometric method relative to control. In a few lines: as §2

Each structure is given as a SMILES string. Bounds are passed on as bounds.

Acetylcholinesterase (Electrophorus electricus), sequence (O42275 24-633 limits assumed): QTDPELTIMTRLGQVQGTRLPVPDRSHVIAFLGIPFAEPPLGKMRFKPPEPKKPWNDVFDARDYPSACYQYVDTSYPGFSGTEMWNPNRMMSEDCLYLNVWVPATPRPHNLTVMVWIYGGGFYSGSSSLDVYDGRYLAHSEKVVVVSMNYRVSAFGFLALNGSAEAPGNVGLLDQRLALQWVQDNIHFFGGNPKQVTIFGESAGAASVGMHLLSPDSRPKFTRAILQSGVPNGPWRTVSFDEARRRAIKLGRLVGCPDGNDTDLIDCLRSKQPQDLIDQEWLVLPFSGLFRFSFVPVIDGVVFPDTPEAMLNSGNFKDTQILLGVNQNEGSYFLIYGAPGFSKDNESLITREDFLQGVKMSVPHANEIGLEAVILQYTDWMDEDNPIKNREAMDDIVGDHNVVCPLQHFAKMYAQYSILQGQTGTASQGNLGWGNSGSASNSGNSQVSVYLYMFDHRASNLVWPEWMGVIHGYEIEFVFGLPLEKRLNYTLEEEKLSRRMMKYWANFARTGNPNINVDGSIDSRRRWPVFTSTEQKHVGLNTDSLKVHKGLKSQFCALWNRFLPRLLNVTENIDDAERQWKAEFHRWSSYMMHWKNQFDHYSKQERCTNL
Cholinesterase (Equus caballus), sequence (P81908 whole entry): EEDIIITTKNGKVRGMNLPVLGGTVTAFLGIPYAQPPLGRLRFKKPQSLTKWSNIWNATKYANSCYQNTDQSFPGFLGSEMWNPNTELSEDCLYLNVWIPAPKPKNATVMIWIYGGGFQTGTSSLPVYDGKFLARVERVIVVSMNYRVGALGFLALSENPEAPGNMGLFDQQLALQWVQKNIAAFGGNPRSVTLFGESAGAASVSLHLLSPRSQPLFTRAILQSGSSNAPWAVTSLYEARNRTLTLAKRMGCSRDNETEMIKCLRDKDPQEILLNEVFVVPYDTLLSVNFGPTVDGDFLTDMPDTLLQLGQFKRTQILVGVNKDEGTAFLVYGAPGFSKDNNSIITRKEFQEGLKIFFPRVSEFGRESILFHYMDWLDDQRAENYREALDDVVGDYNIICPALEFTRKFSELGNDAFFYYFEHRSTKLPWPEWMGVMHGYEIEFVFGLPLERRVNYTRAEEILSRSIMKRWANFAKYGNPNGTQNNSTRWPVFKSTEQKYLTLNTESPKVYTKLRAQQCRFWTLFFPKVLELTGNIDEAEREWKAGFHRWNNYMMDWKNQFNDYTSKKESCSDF
Cholinesterase, sequence (P81908 whole entry): as above
Acetylcholinesterase, sequence (O42275 whole entry): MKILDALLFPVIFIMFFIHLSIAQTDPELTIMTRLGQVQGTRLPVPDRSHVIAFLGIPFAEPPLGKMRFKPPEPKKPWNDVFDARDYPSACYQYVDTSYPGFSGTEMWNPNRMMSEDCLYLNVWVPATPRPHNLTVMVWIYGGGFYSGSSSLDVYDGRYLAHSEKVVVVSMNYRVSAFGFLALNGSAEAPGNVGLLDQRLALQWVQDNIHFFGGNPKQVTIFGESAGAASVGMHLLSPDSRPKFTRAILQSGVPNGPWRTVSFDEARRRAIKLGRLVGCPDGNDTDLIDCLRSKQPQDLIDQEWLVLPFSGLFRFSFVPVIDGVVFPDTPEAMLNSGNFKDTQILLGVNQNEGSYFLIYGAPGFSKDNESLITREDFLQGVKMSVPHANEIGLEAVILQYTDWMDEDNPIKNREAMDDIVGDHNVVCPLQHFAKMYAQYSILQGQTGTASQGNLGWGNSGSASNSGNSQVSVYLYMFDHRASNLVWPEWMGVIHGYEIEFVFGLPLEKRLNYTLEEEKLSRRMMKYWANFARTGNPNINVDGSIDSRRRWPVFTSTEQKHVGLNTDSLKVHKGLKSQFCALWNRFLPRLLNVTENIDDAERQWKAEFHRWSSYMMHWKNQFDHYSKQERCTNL

As to `Cc1[nH]nc2c1C(c1c(Cl)cccc1[N+](=O)[O-])c1c(nc3c(c1N)CCCC3)O2` (stereo not given), the IC50 at Acetylcholinesterase was found to be 1770 nM; on Cholinesterase, 1840 nM. Further, the inhibition in [1] came out at 37.6%; in [2], 86.5%; in [3] it was 52.1%; in experiment [4], 94.3%; in experiment [6], 66.2%; in experiment [7] it was 85.3%. In experiment [8], this compound came in with an inhibition of 98.7%. In addition, the Ratio IC50 in experiment [5] was 1.04.

Turning to `Cc1[nH]nc2c1C(c1cc([N+](=O)[O-])ccc1Cl)c1c(nc3c(c1N)CCCC3)O2` (stereo not given), the results for the IC50 against Acetylcholinesterase and at Cholinesterase were 1040 nM and 2500 nM, respectively. In addition, the inhibition in experiment [1] is 5.53%; in experiment [2] it was 35.6%; in experiment [3], 10.2%; in experiment [4], 54.2%; in [6], 13.9%; in [7], 21.6%. Also, the inhibition in experiment [8] turned out to be 71.9%. Moreover, the Ratio IC50 in [5] was determined as 2.4.

In the case of `Cc1[nH]nc2c1C(c1ccc([N+](=O)[O-])cc1)c1c(nc3c(c1N)CCCC3)O2` (stereo not given), the values for the half-maximal inhibitory concentration (IC50) against Acetylcholinesterase and at Cholinesterase were 5800 nM and 2730 nM, respectively. The inhibition amounted to 24.9% in [1]; 90.3% in [2]; 37.9% in experiment [3]; 92.6% in experiment [4]; 66.8% in [6]; 75.1% in [7]. Further, the inhibition in [8] is 93.2%. Further, the Ratio IC50 in experiment [5] is 0.47.

As for `Cc1[nH]nc2c1C(c1ccc(Cl)cc1)c1c(nc3c(c1N)CCCC3)O2` (stereo not given), the IC50 at Acetylcholinesterase is 1660 nM; on Cholinesterase, > 68200 nM. Further, the inhibition was determined as 20.8% in experiment [1]; 31.7% in [2]; 23% in experiment [3]; 45.8% in [4]; 23.4% in experiment [6]; 27.9% in experiment [7]. This compound registered an inhibition in experiment [8] of 46.9%. In addition, the Ratio IC50 in experiment [5] is > 41.

Turning to `Cc1[nH]nc2c1C(c1ccc(Br)cc1)c1c(nc3c(c1N)CCCC3)O2` (stereo not given), the IC50 at Acetylcholinesterase was 1800 nM; on Cholinesterase it was 11600 nM. The inhibition turned out to be 13.1% in experiment [1]; 58.5% in experiment [2]; 17.4% in [3]; 60.5% in experiment [4]; 37.9% in experiment [6]; 43.1% in [7]. Further, the inhibition in [8] came out at 69.9%. Also, in [5], the Ratio IC50 is 6.47.

On to `Cc1ccc(C2c3c(n[nH]c3C)Oc3nc4c(c(N)c32)CCCC4)c(C)c1` (stereo not given), for which the figures for the IC50 on Acetylcholinesterase and against Cholinesterase were 290 nM and 39000 nM, respectively. The inhibition in experiment [2] worked out at 44.8%; in [4], 49.7%; in experiment [7], 13.3%; in experiment [8] it was 51.9%. Further, the Ratio IC50 in [5] is 135.

In the case of `COc1ccc2ccccc2c1C1c2c(n[nH]c2C)Oc2nc3c(c(N)c21)CCCC3` (stereo not given), the results for the IC50 against Acetylcholinesterase and against Cholinesterase were 130 nM and 11300 nM, respectively. Moreover, the inhibition in experiment [1] was 2.86%; in experiment [2] it was 51.9%; in experiment [3], 7.31%; in experiment [4] it was 63%; in experiment [9], 16.1%; in experiment [6] it was 25.1%. Also, the inhibition turned out to be 47.9% in experiment [7], 70% in experiment [8] and 12.6% in experiment [10]. The Ratio IC50 in [5] stood at 87.3.

Regarding `COc1ccc(C2c3c(n[nH]c3C)Oc3nc4c(c(N)c32)CCCC4)c(OC)c1` (stereo not given), the IC50 against Acetylcholinesterase came out at 260 nM; on Cholinesterase, 31100 nM. Besides, the inhibition in experiment [2] is 55.8%; in experiment [3], 17.8%; in experiment [4] it was 62.8%; in experiment [6], 37.1%; in experiment [7] it was 43%; in experiment [8], 80.8%. For the same compound, the Ratio IC50 in [5] came to 120.

On to `COc1ccc2c3c1O[C@H]1C[C@@H](O)C=C[C@@]31CCN(C)C2`, for which the inhibition in experiment [1] was 11.1%; in experiment [3] it was 21%; in [6] it was 55.2%; in experiment [7], 63.9%; in experiment [8] it was 97%.

`Cc1[nH]nc2c1C(c1cccnc1)c1c(nc3c(c1N)CCCC3)O2` (stereo not given): the values for the half-maximal inhibitory concentration (IC50) against Acetylcholinesterase and on Cholinesterase were 330 nM and 4260 nM, respectively. Also, the inhibition in experiment [1] turned out to be 18.2%; in experiment [2] it was 72%; in experiment [3], 41.6%; in experiment [4] it was 74.2%; in [9] it was 13.1%; in [6], 53.9%. Also, the inhibition in experiment [7] turned out to be 57.1%; in experiment [8] it was 84.8%; in [10], 6.61%. Besides, the Ratio IC50 in experiment [5] is 12.9.

Take `CSc1ccc(C2c3c(n[nH]c3C)Oc3nc4c(c(N)c32)CCCC4)cc1` (stereo not given): the values for the IC50 on Acetylcholinesterase and on Cholinesterase were 58 nM and > 66000 nM, respectively. Also, the inhibition is 0.11% in experiment [1]; 36.6% in experiment [2]; 10.1% in [3]; 44.5% in experiment [4]; 36.9% in experiment [9]; 23.7% in [6]. The inhibition in experiment [7] came to 31%; in experiment [8], 46.7%; in experiment [10], 30.4%. Besides, in experiment [5], the Ratio IC50 was > 1140.

As for `Cc1[nH]nc2c1C(c1ccccc1)c1c(nc3c(c1N)CCCC3)O2` (stereo not given), the values for the IC50 against Acetylcholinesterase and on Cholinesterase were 1230 nM and 36000 nM, respectively. In addition, the inhibition amounted to 5.38% in [1]; 30.7% in experiment [2]; 10.7% in experiment [3]; 52.5% in experiment [4]; 13.6% in experiment [6]; 23.9% in experiment [7]. Further, the inhibition in experiment [8] worked out at 72.9%. The Ratio IC50 in experiment [5] is 29.3.

For `Cc1[nH]nc2c1C(c1ccc(-c3ccccc3)cc1)c1c(nc3c(c1N)CCCC3)O2` (stereo not given), the concentration for half-maximal inhibition (IC50) against Acetylcholinesterase is 44 nM; against Cholinesterase, > 61200 nM. For the same compound, the inhibition in experiment [2] was determined as 11.8%; in [4], 14.1%; in experiment [9], 43%; in experiment [8], 20.6%; in [10], 34.4%. Also, in experiment [5], the Ratio IC50 is > 1390.
